From ChEMBL document CHEMBL4325860, “Synthesis of novel 2-(1-adamantanylcarboxamido)thiophene derivatives. Selective cannabinoid type 2 (CB2) receptor agonists as potential agents for the treatment of skin inflammatory disease” (Eur J Med Chem, 2019)
Activity calls are given as the source filed them. The rule behind the calls is not given here.

Key:
[1] = organism: Homo sapiens; assay: Selectivity index, ratio of Ki for displacement of [3H]CP55940 from recombinant human CB1R expressed in HEK293 cell membranes to Ki for displacement of [3H]CP55940 from recombinant human CB2R expressed in HEK293 cell membranes
Procedure, shortened: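 Competition binding on membranes of HEK cells transfected with human CB1R or CB2R, radioligand [³H]CP-55,940. Ki from at least three separate experiments run in duplicate, reported as mean. Selectivity index = Ki(CB1R)/Ki(CB2R).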

[2] = biological target: T1, Cannabinoid receptor 2 (Homo sapiens, UniProt P34972); assay: Displacement of [3H]CP55940 from recombinant human CB2R expressed in HEK293 cell membranes measured after 90 mins
T1 sequence (P34972 whole entry): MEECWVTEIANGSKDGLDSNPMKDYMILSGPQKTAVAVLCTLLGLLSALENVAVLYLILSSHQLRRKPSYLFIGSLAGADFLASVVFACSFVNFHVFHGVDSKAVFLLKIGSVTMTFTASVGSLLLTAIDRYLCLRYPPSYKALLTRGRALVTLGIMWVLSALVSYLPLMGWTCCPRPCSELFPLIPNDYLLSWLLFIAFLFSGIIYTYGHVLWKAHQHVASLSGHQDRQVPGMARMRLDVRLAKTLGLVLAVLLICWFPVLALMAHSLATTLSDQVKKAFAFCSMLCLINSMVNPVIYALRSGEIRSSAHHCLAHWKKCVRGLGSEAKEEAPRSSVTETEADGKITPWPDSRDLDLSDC

[3] = biological target: T1, Cannabinoid receptor 2; assay: Displacement of [3H]CP55940 from recombinant human CB2R expressed in HEK293 cell membranes at 10 uM measured after 90 mins relative to control
[4] = biological target: Cannabinoid receptor 1 (Homo sapiens, UniProt P21554); assay: Displacement of [3H]CP55940 from recombinant human CB1R expressed in HEK293 cell membranes measured after 90 mins
Cannabinoid receptor 1, sequence (P21554 whole entry): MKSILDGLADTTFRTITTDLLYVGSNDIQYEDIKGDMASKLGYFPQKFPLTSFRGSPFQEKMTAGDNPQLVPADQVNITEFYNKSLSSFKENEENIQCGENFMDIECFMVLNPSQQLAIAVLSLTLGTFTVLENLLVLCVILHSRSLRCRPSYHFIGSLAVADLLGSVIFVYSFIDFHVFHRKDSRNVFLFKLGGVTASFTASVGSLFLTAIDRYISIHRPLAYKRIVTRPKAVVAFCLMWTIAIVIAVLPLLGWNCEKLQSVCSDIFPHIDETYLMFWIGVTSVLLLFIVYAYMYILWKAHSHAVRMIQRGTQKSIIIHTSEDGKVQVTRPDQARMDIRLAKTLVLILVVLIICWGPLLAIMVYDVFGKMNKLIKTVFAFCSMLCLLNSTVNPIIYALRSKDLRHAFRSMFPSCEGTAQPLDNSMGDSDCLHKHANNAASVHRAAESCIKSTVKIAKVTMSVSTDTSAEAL

[5] = biological target: Cannabinoid receptor 1 (CB1R) (Homo sapiens, UniProt P21554); assay: Displacement of [3H]CP55940 from recombinant human CB1R expressed in HEK293 cell membranes at 10 uM measured after 90 mins relative to control; details: membranes of HEK293 cells expressing recombinant human CB1R, probe [3H]CP55940
Cannabinoid receptor 1 (CB1R), sequence (P21554 whole entry): as above

[6] = biological target: T1, Cannabinoid receptor 2; assay: Agonist activity at recombinant human CB2R expressed in CHOK1 cells assessed as inhibition of NKH477-stimulated intracellular cAMP levels after 30 mins by chemiluminescent assay; assay type: functional, cell-based
Procedure, shortened: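 cAMP Hunter enzyme fragment complementation assay with chemiluminescent detection, in stable CHO cells expressing human CB2R, stimulated with NKH-477. Concentration-response curves. Response normalized with NKH-477 alone as 100%. Mean ± SEM of three independent experiments run in triplicate.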

[7] = biological target: T1, Cannabinoid receptor 2; assay: Activity at recombinant human CB2R expressed in CHOK1 cells assessed as effect on basal intracellular cAMP levels at higher concentration measured after 30 mins by chemiluminescent assay; assay type: functional, cell-based
[8] = biological target: T1, Cannabinoid receptor 2; assay: Agonist activity at recombinant human CB2R expressed in CHOK1 cells assessed as inhibition of NKH477-stimulated intracellular cAMP levels preincubated for 15 mins followed by CB2R agonist JWH133 addition and measured after 30 mins by chemiluminescent assay; assay type: functional, cell-based
[9] = tested on: HaCaT; assay: Antiinflammatory activity in human HaCaT cells assessed as inhibition of polyinosinic polycytidylic acid-stimulated MCP2 release at 10 uM measured after 6 hrs by ELISA; assay type: functional, cell-based
Procedure, shortened: (§1)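 HaCaT keratinocytes stimulated with poly-(I:C) at 100 µg/mL. MCP-2 release measured with test agent at 10 µM, alone or co-incubated with the CB2R antagonist AM630 at 0.1 µM.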

[10] = tested on: HaCaT; assay: Antiinflammatory activity in human HaCaT cells assessed as inhibition of polyinosinic polycytidylic acid-stimulated MCP2 release at 10 uM measured after 6 hrs in presence of CB2R antagonist AM630 by ELISA; assay type: functional, cell-based; procedure, shortened: as §1

Row | SMILES | Ratio Ki [1] | Ki [2] | inhibition [3] | Ki [4] | inhibition at 1.5 h, 10 µM [5] | EC50 [6] | Activity [7] | inhibition [8] | inhibition [9] | inhibition [10]
1 | CCc1c(C)sc(NC(=O)c2ccc(F)cc2)c1C(=O)OC | > 20 | 496 nM | > 50% | > 10000 nM | < 50% | – | – | – | – | –
2 | CCCCc1sc(NC(=O)C23CC4CC(CC(C4)C2)C3)c(C(=O)OC)c1C | 34 | 1.72 nM | > 50% | 58.9 nM | < 50% | 1140 nM | inactive | inactive | – | –
3 | CCCCCc1sc(NC(=O)C23CC4CC(CC(C4)C2)C3)c(C(=O)OC)c1-c1ccccc1 | 65 | 8.03 nM | > 50% | 519 nM | < 50% | – | – | – | – | –
4 | COC(=O)c1[nH]ccc1NC(=O)C12CC3CC(CC(C3)C1)C2 | > 4 | 2140 nM | > 50% | > 10000 nM | < 50% | – | – | – | – | –
5 | COC(=O)c1c(NC(=O)N2CCOCC2)sc2c1CCCC2 | > 4 | 2490 nM | > 50% | > 10000 nM | < 50% | – | – | – | – | –
6 | CCCc1cc(C(=O)OC)c(NC(=O)C23CC4CC(CC(C4)C2)C3)s1 | 186 | 7.21 nM | > 50% | 1340 nM | < 50% | – | – | – | – | –
7 | Cc1ccc(Cn2nc(C(=O)N[C@@H]3C(C)(C)[C@@H]4CC[C@@]3(C)C4)cc2-c2ccc(Cl)c(C)c2)cc1 | – | – | – | – | < 50% | – | – | – | – | –
8 | COC(=O)c1c(NC(=O)C23CC4CC(CC(C4)C2)C3)cnn1C | > 9 | 1080 nM | > 50% | > 10000 nM | < 50% | – | – | – | – | –
9 | COC(=O)c1cc(C)sc1NC(=O)C12CC3CC(CC(C3)C1)C2 | > 433 | 23.1 nM | > 50% | > 10000 nM | < 50% | – | – | – | – | –
10 | COC(=O)c1cccnc1NC(=O)C12CC3CC(CC(C3)C1)C2 | > 8 | 1220 nM | > 50% | > 10000 nM | < 50% | – | – | – | – | –
11 | CCc1sc(NC(=O)C23CC4CC(CC(C4)C2)C3)c(C(=O)OC)c1C | 358 | 5.92 nM | > 50% | 2120 nM | < 50% | 371 nM | – | inactive | – | –
12 | COC(=O)c1c(NC(=O)C23CC4CC(CC(C4)C2)C3)sc2c1CCS(=O)(=O)C2 | > 6 | 1670 nM | > 50% | > 10000 nM | < 50% | – | – | – | – | –
13 | COC(=O)c1c(-c2ccccc2)csc1NC(=O)C12CC3CC(CC(C3)C1)C2 | > 285 | 35 nM | > 50% | > 10000 nM | < 50% | – | – | – | – | –
14 | CCCc1c(C)sc(NC(=O)C23CC4CC(CC(C4)C2)C3)c1C(=O)OC | 257 | – | > 50% | – | < 50% | – | – | – | – | –
15 | COC(=O)c1c(C)noc1NC(=O)C12CC3CC(CC(C3)C1)C2 | > 154 | 64.7 nM | > 50% | > 10000 nM | < 50% | – | – | – | – | –
16 | COC(=O)c1c(NC(=O)NC23CC4CC(CC(C4)C2)C3)sc2c1CCCC2 | > 477 | 21 nM | > 50% | > 10000 nM | < 50% | – | – | – | – | –
17 | CCc1c(C)sc(NC(=O)C23CC4CC(CC(C4)C2)C3)c1C(=O)OC | 75 | 2.46 nM | > 50% | 185 nM | < 50% | 197 nM | – | inactive | Active | inactive
18 | COC(=O)c1nn(C)cc1NC(=O)C12CC3CC(CC(C3)C1)C2 | > 11 | 845 nM | > 50% | > 10000 nM | < 50% | – | – | – | – | –
19 | COC(=O)c1c(NC(=O)N2CCCCC2)sc2c1CCCC2 | > 51 | 196 nM | > 50% | > 10000 nM | < 50% | – | – | – | – | –
20 | COC(=O)c1c(NC(=O)C23CC4CC(CC(C4)C2)C3)sc(C)c1C | > 1080 | 9.24 nM | > 50% | > 10000 nM | < 50% | 318 nM | – | inactive | – | –
21 | COC(=O)c1ccsc1NC(=O)C12CC3CC(CC(C3)C1)C2 | > 68 | 1320 nM | > 50% | > 10000 nM | < 50% | – | – | – | – | –
22 | COC(=O)c1c(NC(=O)Oc2ccccc2)sc2c1CCCC2 | > 41 | 244 nM | > 50% | > 10000 nM | < 50% | – | – | – | – | –
23 | COC(=O)c1c(NC(=O)C23CC4CC(CC(C4)C2)C3)sc2c1CCSC2 | > 197 | 50.7 nM | > 50% | > 10000 nM | < 50% | – | – | – | – | –
24 | COC(=O)c1cc(-c2ccccc2)sc1NC(=O)C12CC3CC(CC(C3)C1)C2 | > 1540 | 6.48 nM | > 50% | > 10000 nM | < 50% | – | – | – | – | –
25 | CCc1c(C)sc(NC(=O)c2ccc(Cl)cc2)c1C(=O)OC | > 16 | 621 nM | > 50% | > 10000 nM | < 50% | – | – | – | – | –
26 | COc1ccc(C(=O)c2c(C)n(CCN3CCOCC3)c3cc(I)ccc23)cc1 | – | – | > 50% | – | < 50% | – | – | – | – | –
27 | COC(=O)c1c(NC(=O)C23CC4CC(CC(C4)C2)C3)sc2c1CCCC2 | > 1970 | 5.08 nM | > 50% | > 10000 nM | < 50% | 1530 nM | inactive | inactive | – | –
